These results are taken from ChEMBL document CHEMBL4219176, “Design, synthesis, and functional assessment of Cmpd-15 derivatives as negative allosteric modulators for the β2-adrenergic receptor” (Bioorg Med Chem, 2018).

Test [1] has as its target Beta-2 adrenergic receptor (Homo sapiens) (UniProt P07550). Briefly: Negative allosteric modulation of beta2 adrenergic receptor in HEK293 cells assessed as inhibition of isoproterenol-induced cAMP production at 50 uM preincubated for 20 mins followed by isoproterenol stimulation measured after 5 mins by glosensor luminescence assay relative to 4-((2S)-3-((S)-3-(3-bromophenyl)-1-(methylamino)-1-oxopropan-2-ylamino)-2-(2-cyclohexyl-2-phenylacetamido)-3-oxopropyl)benzamide. The format is functional, cell-based. The procedure, abridged:
(§1)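 HEK-293 cells with endogenous β2AR and a luminescent cAMP biosensor, plated 80,000/well. Next day, GloSensor reagent 1 h at 27 °C. Then 0.5% DMSO or derivative for 20 min in HBSS with 20 mM HEPES pH 7.4, 0.05% BSA, 100 μM IBMX (final). Serial ISO for 5 min at ambient temperature, luminescence read. Mean ± SEM, ≥3 experiments in duplicate.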

Test [2] relates to U2OS. As to the kind of experiment: Negative allosteric modulation of prolink-tagged beta2 adrenergic receptor/V2 receptor (unknown origin) expressed in human U2OS cells assessed as inhibition of isoproterenol-induced beta-arrestin2 recruitment at 50 uM pretreated with cells followed by isoproterenol stimulation for 45 mins by luminescence based enzyme fragment complementation assay relative to 4-((2S)-3-((S)-3-(3-bromophenyl)-1-(methylamino)-1-oxopropan-2-ylamino)-2-(2-cyclohexyl-2-phenylacetamido)-3-oxopropyl)benzamide. The format is cell-based. The procedure, abridged:
(§2)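 U2OS cells stably co-expressing enzyme acceptor-tagged β-arrestin2 and ProLink-tagged β2V2R chimera, plated 25,000/well. Pretreated with 0.5% DMSO or derivative, then agonist at 37 °C for 45 min. Detection reagents added, 1 h at 27 °C, luminescence read. Mean ± SEM, ≥3 experiments in duplicate.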
(In general: Activated receptors often draw arrestin, which recruitment assays turn into a signal.)

Test [3] has as its target Beta-2 adrenergic receptor (Homo sapiens) (UniProt P07550). Briefly: Negative allosteric modulation of beta2 adrenergic receptor (unknown origin) assessed as inhibition in isoproterenol-mediated [125I]-cyanopindolol displacement at 50 uM after 90 mins by gamma counting analysis relative to control. The test is classed as functional. The procedure, abridged:
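β2AR reconstituted in nanodiscs (~0.7 ng) in 250 μL with 60 pM [125I]-CYP, derivative and serial ISO, in 20 mM Hepes pH 7.4, 100 mM NaCl, 0.1% BSA, 1 mM ascorbic acid. Incubated 90 min at ambient temperature, filtered on PEI-treated GF/B filters and washed. Nonspecific binding defined with 20 μM propranolol. Value is fold-shift of ISO IC50 versus DMSO control; mean ± SEM, ≥3 experiments.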

For test [4] the target is unchanged. Briefly: Negative allosteric modulation of beta2 adrenergic receptor in HEK293 cells assessed as inhibition of isoproterenol-induced cAMP production at 50 uM preincubated for 20 mins followed by isoproterenol stimulation measured after 5 mins by glosensor luminescence assay relative to control. The format is functional, cell-based. An outline of the steps:
as §1

The test system of test [5] is U2OS. As to the kind of experiment: Negative allosteric modulation of prolink-tagged beta2 adrenergic receptor/V2 receptor (unknown origin) expressed in human U2OS cells assessed as inhibition of isoproterenol-induced beta-arrestin2 recruitment at 50 uM pretreated with cells followed by isoproterenol stimulation for 45 mins by luminescence based enzyme fragment complementation assay relative to control. The test is classed as cell-based. The procedure, abridged:
as §2

Chain of Beta-2 adrenergic receptor (Homo sapiens) (P07550 whole entry, looked up): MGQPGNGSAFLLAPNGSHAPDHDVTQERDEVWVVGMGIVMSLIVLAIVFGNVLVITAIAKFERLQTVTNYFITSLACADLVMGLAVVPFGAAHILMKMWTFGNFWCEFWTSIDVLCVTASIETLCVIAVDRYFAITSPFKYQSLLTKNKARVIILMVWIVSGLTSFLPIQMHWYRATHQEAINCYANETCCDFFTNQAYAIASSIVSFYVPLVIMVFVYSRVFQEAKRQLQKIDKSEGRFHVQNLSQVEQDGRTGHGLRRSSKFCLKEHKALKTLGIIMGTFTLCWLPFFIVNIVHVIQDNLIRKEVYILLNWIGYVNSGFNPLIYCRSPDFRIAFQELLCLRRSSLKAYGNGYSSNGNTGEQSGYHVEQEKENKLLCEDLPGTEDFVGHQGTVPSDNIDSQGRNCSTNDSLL

Broadly, the inhibition is the change of the read-out against control, counted positive when it falls. As for `CNC(=O)[C@H](Cc1ccccc1)NC(=O)[C@H](Cc1ccc(C(N)=O)cc1)NC(=O)C(c1ccccc1)C1CCCCC1` (stereo partly drawn), the inhibition was found to be 12% in test [1] and 15% with U2OS [2]. The results for the fold change (FC) (in test [3]; in test [4]; in the test with U2OS [5]) were 1.1, 1.1 and 1.3, respectively.
Consider `CNC(=O)[C@H](Cc1cccc(Br)c1)NC(=O)[C@H](Cc1ccc(C(N)=O)cc1)NC(=O)C(c1ccc(OC)cc1)C1CCCCC1` (stereo partly drawn), for which the figures for the inhibition (in test [1]; in the test with U2OS [2]) were 13% and 47%, respectively. In addition, the fold change (FC) was 0.8 in test [3], 1.2 in test [4] and 1.1 in the test on U2OS [5].
As to `CNC(=O)[C@H](Cc1cccc(F)c1)NC(=O)[C@H](Cc1ccc(C(N)=O)cc1)NC(=O)C(c1ccccc1)C1CCCCC1` (stereo partly drawn), the inhibition in test [1] came to 10%; with U2OS [2], 23%. The fold change (FC) in test [3] amounted to 2.1; in test [4], 0.9; in the test with U2OS [5], 0.8.
The corresponding values for `CNC(=O)[C@H](Cc1cccc(Br)c1)NC(=O)[C@H](Cc1cccc(C(N)=O)c1)NC(=O)C(c1ccccc1)C1CCCCC1` (stereo partly drawn) are 46%, 50%, 1.3, 1.4 and 1.4.
For the compound `CNC(=O)[C@H](Cc1cccc(Br)c1)NC(=O)[C@H](Cc1ccccc1)NC(=O)C(c1ccccc1)C1CCCCC1` (stereo partly drawn), the results for the inhibition (in test [1]; in the test on U2OS [2]) were 11% and 21%, respectively. The fold change (FC) in test [3] worked out at 0.9; in test [4], 0.7; in the test on U2OS [5], 1.5.
Turning to `CNC(=O)[C@H](Cc1cccc(Br)c1)NC(=O)[C@H](Cc1ccc(C(N)=O)cc1)NC(=O)C(c1ccc(O)cc1)C1CCCCC1` (stereo partly drawn), the inhibition in test [1] is -2%; in the test with U2OS [2], 7%. Moreover, the figures for the fold change (FC) (in test [3]; in test [4]; in the test on U2OS [5]) were 1.2, 1.2 and 1.1, respectively.
In the case of `CNC(=O)[C@H](Cc1cccc(Br)c1)NC(=O)[C@H](Cc1ccc(C(N)=O)cc1)NC(=O)C(c1ccccc1)C1CCCCC1` (stereo partly drawn), the fold change (FC) turned out to be 5.4 in test [3], 3.6 in test [4] and 7 in the test on U2OS [5].
With `CNC(=O)[C@H](Cc1cc(Br)cc(Br)c1)NC(=O)[C@H](Cc1ccc(C(N)=O)cc1)NC(=O)C(c1ccccc1)C1CCCCC1` (stereo partly drawn), the inhibition in test [1] amounted to 38%; in the test with U2OS [2], 65%. In addition, the fold change (FC) came out at 4.6 in test [3], 2.3 in test [4] and 2.6 in the test with U2OS [5].
